Laboratory results from ChEMBL document CHEMBL1149292, “A rational utilization of high-throughput screening affords selective, orally bioavailable 1-benzyl-3-carboxyazetidine sphingosine-1-phosphate-1 receptor agonists” (J Med Chem, 2004).
Activity calls are given as the source filed them. The rule behind the calls is not given here.

Legend:
[1] = biological target: Sphingosine 1-phosphate receptor 2 (Homo sapiens, UniProt O95136); assay: Displacement of [33P]sphingosine 1 phosphate from human S1P2 receptor expressed in CHO cells; assay type: cell-based
Chain of Sphingosine 1-phosphate receptor 2 (O95136 whole entry): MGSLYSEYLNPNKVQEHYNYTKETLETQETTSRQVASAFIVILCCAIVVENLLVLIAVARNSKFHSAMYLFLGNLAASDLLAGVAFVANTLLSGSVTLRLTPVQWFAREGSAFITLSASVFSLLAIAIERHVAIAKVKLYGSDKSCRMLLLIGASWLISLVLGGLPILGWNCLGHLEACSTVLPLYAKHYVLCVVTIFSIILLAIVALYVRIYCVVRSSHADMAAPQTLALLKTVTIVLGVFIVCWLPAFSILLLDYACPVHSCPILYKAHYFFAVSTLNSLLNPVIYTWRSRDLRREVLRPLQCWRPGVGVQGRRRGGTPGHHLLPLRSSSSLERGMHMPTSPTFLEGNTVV

[2] = biological target: T1, Sphingosine 1-phosphate receptor 4 (Homo sapiens, UniProt O95977); assay: Displacement of [33P]sphingosine 1 phosphate from human S1P4 receptor expressed in CHO cells; assay type: cell-based
T1 sequence (O95977 whole entry): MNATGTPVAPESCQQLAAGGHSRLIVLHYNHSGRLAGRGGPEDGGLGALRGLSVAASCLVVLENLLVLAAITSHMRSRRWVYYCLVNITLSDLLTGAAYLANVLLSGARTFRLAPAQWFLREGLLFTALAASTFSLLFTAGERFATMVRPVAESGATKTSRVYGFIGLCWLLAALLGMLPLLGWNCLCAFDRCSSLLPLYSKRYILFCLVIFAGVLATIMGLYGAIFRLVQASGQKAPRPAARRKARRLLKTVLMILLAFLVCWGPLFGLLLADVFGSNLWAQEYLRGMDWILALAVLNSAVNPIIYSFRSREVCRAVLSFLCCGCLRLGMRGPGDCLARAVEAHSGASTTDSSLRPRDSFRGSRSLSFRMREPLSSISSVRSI
Summary of the method: (§1)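 Competition binding with [33P]-labeled S1P on membranes of CHO cells stably expressing each human S1P receptor. Values are the mean of n = 3 determinations.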

[3] = biological target: Sphingosine 1-phosphate receptor 5 (Homo sapiens, UniProt Q9H228); assay: Displacement of [33P]sphingosine 1 phosphate from human S1P5 receptor expressed in CHO cells; assay type: cell-based; summary of the method: as §1
Chain of Sphingosine 1-phosphate receptor 5 (Q9H228 whole entry): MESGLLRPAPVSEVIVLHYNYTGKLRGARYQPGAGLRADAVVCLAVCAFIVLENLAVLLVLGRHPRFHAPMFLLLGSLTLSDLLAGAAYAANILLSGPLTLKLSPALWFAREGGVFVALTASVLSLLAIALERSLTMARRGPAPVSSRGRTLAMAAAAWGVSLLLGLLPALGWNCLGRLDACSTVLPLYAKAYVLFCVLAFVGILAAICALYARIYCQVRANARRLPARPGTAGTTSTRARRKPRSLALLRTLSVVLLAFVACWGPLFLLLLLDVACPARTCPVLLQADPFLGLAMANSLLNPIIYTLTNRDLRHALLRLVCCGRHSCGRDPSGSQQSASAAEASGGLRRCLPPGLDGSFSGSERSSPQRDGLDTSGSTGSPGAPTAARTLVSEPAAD

[4] = biological target: T2, Sphingosine 1-phosphate receptor 1 (Homo sapiens, UniProt P21453); assay: Activity at human S1P1 receptor expressed in CHO cells by [35S]GTPgammaS binding assay; assay type: functional, cell-based
T2 sequence (P21453 whole entry): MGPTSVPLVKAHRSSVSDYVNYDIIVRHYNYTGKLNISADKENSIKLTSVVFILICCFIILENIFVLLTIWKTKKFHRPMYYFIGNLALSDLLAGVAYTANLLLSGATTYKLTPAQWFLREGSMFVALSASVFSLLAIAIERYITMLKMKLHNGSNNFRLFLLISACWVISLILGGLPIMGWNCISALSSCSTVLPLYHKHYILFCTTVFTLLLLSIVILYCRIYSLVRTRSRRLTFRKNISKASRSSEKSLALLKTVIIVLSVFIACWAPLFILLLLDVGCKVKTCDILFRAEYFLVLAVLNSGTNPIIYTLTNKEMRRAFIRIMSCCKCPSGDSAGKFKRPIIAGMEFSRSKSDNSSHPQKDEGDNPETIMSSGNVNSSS
Summary of the method: (§2)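 Agonism measured as ligand-induced [35S]-GTPγS binding to membranes of CHO cells stably expressing the human S1P receptor.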

[5] = biological target: T3, Sphingosine 1-phosphate receptor 3 (Homo sapiens, UniProt Q99500); assay: Displacement of [33P]sphingosine 1 phosphate from human S1P3 receptor expressed in CHO cells; assay type: cell-based
T3 sequence (Q99500 whole entry): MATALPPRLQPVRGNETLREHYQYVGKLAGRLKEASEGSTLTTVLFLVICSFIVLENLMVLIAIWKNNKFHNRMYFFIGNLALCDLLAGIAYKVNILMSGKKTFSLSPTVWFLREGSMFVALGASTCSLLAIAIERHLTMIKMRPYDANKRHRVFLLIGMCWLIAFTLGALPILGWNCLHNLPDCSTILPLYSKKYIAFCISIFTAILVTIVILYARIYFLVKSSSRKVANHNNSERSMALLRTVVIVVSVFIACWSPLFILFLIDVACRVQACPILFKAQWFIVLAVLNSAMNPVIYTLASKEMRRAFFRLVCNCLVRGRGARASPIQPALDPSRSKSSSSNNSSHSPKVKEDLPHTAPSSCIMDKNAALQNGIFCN

[6] = biological target: T2, Sphingosine 1-phosphate receptor 1; assay: Displacement of [33P]sphingosine 1 phosphate from human S1P1 receptor expressed in CHO cells; assay type: cell-based
[7] = Plasma clearance in rat at 2 mg/kg, po and 1 mg/kg, iv; assay type: ADME, organism-based
Summary of the method: (§3)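 Rat PK at 2.0 mpk po and 1.0 mpk iv. Plasma compound levels measured.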

Mus musculus = assay: Decrease in peripheral blood lymphocytes in po dosed mouse after 3 hrs; assay type: functional
Summary of the method: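 Compound given orally to mice. Peripheral blood lymphocyte counts taken 3 h after dosing, expressed as average percent decrease in n = 3 animals versus controls (n = 3). ED50 from dose-titration.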

[8] = Half life in rat at 2 mg/kg, po and 1 mg/kg, iv; assay type: ADME, organism-based; conditions: in vivo; summary of the method: as §3
[9] = Bioavailability in rat at 2 mg/kg, po and 1 mg/kg, iv; assay type: ADME, organism-based; conditions: in vivo; summary of the method: as §3
[10] = Volume of distribution at steady state in rat at 2 mg/kg, po and 1 mg/kg, iv; assay type: ADME, organism-based; conditions: in vivo, read-out: Vdss
[11] = Cmax in rat at 2 mg/kg, po and 1 mg/kg, iv; assay type: ADME, organism-based; conditions: in vivo; summary of the method: as §3
[12] = Half life in rat; assay type: ADME, organism-based; conditions: in vivo
[13] = Oral bioavailability in rat; assay type: ADME, organism-based; conditions: in vivo
Canis familiaris [14] = assay: Maximal decrease in peripheral blood lymphocyte in Beagle dog at 1 mg/kg, po after 24 hrs; assay type: functional, organism-based; parameters: dose 1 mg/kg; conditions: Canis lupus familiaris
Summary of the method: (§4)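 Complete blood counts run alongside plasma concentrations after a single 1.0 mpk oral dose in beagle dog or rhesus monkey. Lymphocyte counts followed over time, with PBL lowering assessed at 24 h postdose.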

[15] = Half life in rhesus monkey at 1 mg/kg, po and 0.5 mg/kg, iv; conditions: in vivo
[16] = Volume of distribution at steady state in rhesus monkey at 1 mg/kg, po and 0.5 mg/kg, iv; assay type: ADME, organism-based, Macaca mulatta; conditions: in vivo, read-out: Vdss
Canis familiaris [17] = assay: Cmax in Beagle dog at 1 mg/kg, po and 0.5 mg/kg, iv; assay type: ADME, organism-based, Canis lupus familiaris; conditions: in vivo
Summary of the method: (§5)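 Single-dose PK at 1.0 mpk po and 0.5 mpk iv. Plasma compound levels measured.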

[18] = Volume of distribution at steady state in Beagle dog at 1 mg/kg, po and 0.5 mg/kg, iv; assay type: ADME, organism-based, Canis lupus familiaris; conditions: in vivo, read-out: Vdss
[19] = Bioavailability in Beagle dog at 1 mg/kg, po and 0.5 mg/kg, iv; assay type: ADME, organism-based, Canis lupus familiaris; conditions: in vivo; summary of the method: as §5
[20] = Bioavailability in rhesus monkey at 1 mg/kg, po and 0.5 mg/kg, iv; assay type: ADME, organism-based, Macaca mulatta; conditions: in vivo; summary of the method: as §5
Rhesus monkey = assay: Maximal decrease in peripheral blood lymphocyte in rhesus monkey at 1 mg/kg, po after 24 hrs; assay type: functional, organism-based; parameters: dose 1 mg/kg; conditions: Macaca mulatta; summary of the method: as §4
[21] = Cmax in rhesus monkey at 1 mg/kg, po and 0.5 mg/kg, iv; assay type: ADME, organism-based, Macaca mulatta; conditions: in vivo; summary of the method: as §5
[22] = Plasma clearance in rhesus monkey at 1 mg/kg, po and 0.5 mg/kg, iv; assay type: ADME, organism-based, Macaca mulatta; summary of the method: as §5
[23] = Half life in Beagle dog at 1 mg/kg, po and 0.5 mg/kg, iv; conditions: in vivo
Canis familiaris [24] = assay: Plasma clearance in Beagle dog at 1 mg/kg, po and 0.5 mg/kg, iv; assay type: ADME, organism-based, Canis lupus familiaris; conditions: in vivo; summary of the method: as §5
[25] = biological target: T3, Sphingosine 1-phosphate receptor 3; assay: Activity at human S1P3 receptor expressed in CHO cells by [35S]GTP-gamma-S binding assay; assay type: functional, cell-based; summary of the method: as §2

IC50 [1] [nM]	IC50 [2]	IC50 [3]	EC50 [4]	IC50 [5]	IC50 [6]	Compound	ED50 (Mus musculus) [mg/kg]	also measured
> 10000	2800 nM (antagonist)	77 nM (antagonist)	47 nM (agonist)	> 10000 nM	33 nM (antagonist)	COc1cc(CN2CC(C(=O)O)C2)ccc1OCc1cc(-c2ccccc2)c(C(F)(F)F)s1	–	–
> 10000	> 10000 nM	> 10000 nM	–	> 10000 nM	25 nM (antagonist)	FC(F)(F)c1sc(-c2nc(-c3ccccc3)no2)cc1-c1ccccc1	–	–
> 10000	> 10000 nM	4600 nM (antagonist)	–	> 10000 nM	–	FC(F)(F)c1cccc(-c2noc(-c3cc(-c4ccccc4)c(C(F)(F)F)s3)n2)c1	–	–
> 10000	45 nM (antagonist)	6.3 nM (antagonist)	–	220 nM (antagonist)	6.9 nM (antagonist)	CCCCCCCCCc1ccc(CN2CCC(P(=O)(O)O)C2)cc1 (stereo unspecified)	–	–
> 10000	1300 nM (antagonist)	18 nM (antagonist)	1.4 nM (agonist)	2000 nM (antagonist)	3.2 nM (antagonist)	O=C(O)C1CN(Cc2ccc(OCc3cc(-c4ccccc4)c(C(F)(F)F)s3)c(Cl)c2)C1	0.54	clearance [7]: 8.2 mL/min/kg; half-life [8]: 7 h; bioavailability [9]: 62%; Vd [10]: 3.8 L/kg; Cmax [11]: 500 nM
> 10000	> 10000 nM	2100 nM (antagonist)	–	> 10000 nM	–	CCCCCCCCc1ccc(CCC(N)(CO)CO)cc1 [FINGOLIMOD]	0.15	–
> 10000	2500 nM (antagonist)	29 nM (antagonist)	–	2100 nM (antagonist)	20 nM (antagonist)	CCCCCCCCCc1ccc(CN2CCC(C(=O)O)C2)cc1 (stereo unspecified)	23	half-life [12]: 0.9 h; bioavailability [13]: > 70%
> 10000	340 nM (antagonist)	21 nM (antagonist)	5.9 nM (agonist)	> 10000 nM	7.7 nM (antagonist)	O=C(O)C1CN(Cc2ccc(OCc3cc(-c4ccccc4)c(C(F)(F)F)s3)c(C(F)(F)F)c2)C1	–	–
> 10000	120 nM (antagonist)	12 nM (antagonist)	1.3 nM (agonist)	10000 nM	4 nM (antagonist)	Cc1cc(CN2CC(C(=O)O)C2)cc(C)c1OCc1cc(-c2ccccc2)c(C(F)(F)F)s1	–	–
> 10000	2400 nM (antagonist)	53 nM (antagonist)	3.3 nM (agonist)	> 10000 nM	13 nM (antagonist)	O=C(O)C1CN(Cc2ccc(OCc3cc(-c4ccccc4)c(C(F)(F)F)s3)c(Br)c2)C1	–	–
> 10000	1500 nM (antagonist)	13 nM (antagonist)	0.8 nM (agonist)	7500 nM (antagonist)	1.8 nM (antagonist)	Cc1cc(CN2CC(C(=O)O)C2)ccc1OCc1cc(-c2ccccc2)c(C(F)(F)F)s1	0.18	clearance [7]: 8.2 mL/min/kg; Activity (Canis familiaris [14]): Active; half-life [15]: 12.6 h; Vd [16]: 1.2 L/kg; Cmax (Canis familiaris [17]): 3200 nM; half-life [8]: 8.9 h; Vd [18]: 0.9 L/kg; bioavailability [9]: 88%; bioavailability [19]: 100%; bioavailability [20]: 96%; Activity (Rhesus monkey): Active; Cmax [21]: 1800 nM; Vd [10]: 5.7 L/kg; Cmax [11]: 500 nM; clearance [22]: 1.3 mL/min/kg; half-life [23]: 22.3 h; clearance (Canis familiaris [24]): 0.5 mL/min/kg
> 10000	640 nM (antagonist)	33 nM (antagonist)	2.7 nM (agonist)	> 10000 nM	7.5 nM (antagonist)	O=C(O)C1CN(Cc2cc(Cl)c(OCc3cc(-c4ccccc4)c(C(F)(F)F)s3)c(Cl)c2)C1	–	–
> 10000	> 10000 nM	> 10000 nM	–	> 10000 nM	78 nM (antagonist)	FC(F)(F)c1sc(-c2nc(-c3ccc(Cl)cc3Cl)no2)cc1-c1ccccc1	–	–
> 10000	2700 nM (antagonist)	41 nM (antagonist)	1.3 nM (agonist)	2100 nM (antagonist)	2.7 nM (antagonist)	O=C(O)C1CN(Cc2ccc(OCc3cc(-c4ccccc4)c(C(F)(F)F)s3)c(F)c2)C1	–	–
> 10000	> 10000 nM	10 nM (antagonist)	1.4 nM (agonist)	4300 nM (antagonist)	3.5 nM (antagonist)	CCc1cc(CN2CC(C(=O)O)C2)ccc1OCc1cc(-c2ccccc2)c(C(F)(F)F)s1	–	–
–	80 nM (antagonist)	–	–	–	–	CCCCCCCCOc1c(Br)cc(CNCCCP(=O)(O)O)cc1OC	–	–
> 10000	790 nM (antagonist)	120 nM (antagonist)	2.4 nM (agonist)	1000 nM (antagonist)	4.3 nM (antagonist)	O=C(O)C1CCN(Cc2ccc(OCc3cc(-c4ccccc4)c(C(F)(F)F)s3)cc2)C1 (stereo unspecified)	–	–
> 10000	5400 nM (antagonist)	11 nM (antagonist)	–	4900 nM (antagonist)	18 nM (antagonist)	CCCCCCCCCc1ccc(CN2CC(C(=O)O)C2)cc1	5.2	half-life [12]: 1.4 h; bioavailability [13]: > 70%
> 10000	10000 nM	16 nM (antagonist)	0.2 nM (agonist)	1000 nM (antagonist)	8.3 nM (antagonist)	O=C(O)C1CN(Cc2ccc(-c3noc(-c4cc(-c5ccccc5)c(C(F)(F)F)s4)n3)cc2)C1	0.07	clearance [7]: 2.2 mL/min/kg; EC50 [25]: 17 nM (agonist); half-life [8]: 10.5 h; bioavailability [9]: 64%; Vd [10]: 1.9 L/kg; Cmax [11]: 1300 nM

Compound	IC50 [1] [nM]	IC50 [2]	IC50 [3]	EC50 [4]	IC50 [5]	IC50 [6]	ED50 (Mus musculus) [mg/kg]	also measured
CCCCCCCCCCCCC/C=C/[C@@H](O)[C@@H](N)COP(=O)(O)O	–	34 nM (antagonist)	–	–	0.26 nM (antagonist)	0.67 nM (antagonist)	–	–
